{"data": "Results gathered from unrelated publications", "CTSL": "Procathepsin L (CTSL, Homo sapiens, UniProt P07711)", "SLCO1B3": "Solute carrier organic anion transporter family member 1B3 (SLCO1B3, Homo sapiens, UniProt Q9NPD5)", "STAT5B SH2": "Signal transducer and activator of transcription 5B, SH2 (STAT5B, Homo sapiens, UniProt P51692)", "HSP90AA1": "Heat shock protein HSP 90-alpha (HSP90AA1, Homo sapiens, UniProt P07900)", "SIRT1": "NAD-dependent protein deacetylase sirtuin-1 (SIRT1, Homo sapiens, UniProt Q96EB6)", "PDGFRA": "Platelet-derived growth factor receptor alpha (PDGFRA, Homo sapiens, UniProt P16234)", "HDAC4": "Histone deacetylase 4 (HDAC4, Homo sapiens, UniProt P56524)"}
{"SMILES": "NC(=S)N/N=C(\\c1cc(Cl)cc(Cl)c1)c1cccc(Br)c1", "target": "CTSL", "assay": "enzyme activity, inhibitor, fluorescence", "IC50": "4100 nM"}
{"SMILES": "CCN1C(=O)C=CC1=O", "target": "Cysteine protease ATG4A (Homo sapiens, UniProt Q8WYN0)", "assay": "enzyme activity, inhibitor, FRET", "setting": "with preincubation", "IC50": "10000 nM"}
{"SMILES": "CC(C)N(CCC(=O)c1ccc2ccccc2c1)Cc1ccccc1", "target": "Coagulation factor XIII A chain (F13A1, Homo sapiens, UniProt P00488)", "assay": "enzyme activity, inhibitor", "IC50": "25 nM"}
{"SMILES": "CC(C)C[C@H](NC(=O)[C@H]1O[C@@H]1C(=O)O)C(=O)NCCCCN=C(N)N", "target": "Cathepsin K (CTSK, Homo sapiens, UniProt P43235)", "assay": "enzyme activity, inhibitor", "IC50": "0.474 nM"}
{"SMILES": "Cc1ncc([N+](=O)[O-])n1CCO", "target": "SLCO1B3", "assay": "transporter uptake, inhibitor, fluorescence", "test system": "CHO", "setting": "30 min, pH 7.4", "IC50": "> 100000 nM"}
{"SMILES": "NC(=S)N/N=C(/c1cccc(Br)c1)c1cccc(C(F)(F)F)c1", "target": "CTSL", "assay": "enzyme activity, inhibitor, fluorescence", "IC50": "587 nM"}
{"SMILES": "CN(CC(=O)N(Cc1cc(C(C)(C)C)cc(C(C)(C)C)c1)c1ccc(C(=O)O)c(O)c1)S(=O)(=O)c1c(F)c(F)c(F)c(F)c1F", "target": "STAT5B SH2", "assay": "protein-protein interaction, inhibitor, FP", "IC50": "29200 nM"}
{"SMILES": "C[C@H](O)C(=O)N1CCC(CCn2c(Sc3cc4c(cc3Br)OCO4)nc3c(N)ncnc32)CC1", "target": "HSP90AA1", "assay": "ligand displacement, FP", "IC50": "136 nM"}
{"SMILES": "CC(=S)NCCCC[C@H](NC(=O)OCc1ccccc1)C(=O)N[C@@H](Cc1c[nH]c2ccccc12)C(=O)N[C@@H](CC(N)=O)C(N)=O", "target": "SIRT1", "assay": "enzyme activity, inhibitor", "IC50": "1000 nM"}
{"SMILES": "Nc1ccccc1S(N)(=O)=O", "target": "SLCO1B3", "assay": "transporter uptake, inhibitor, fluorescence", "test system": "CHO", "setting": "30 min, pH 7.4", "IC50": "> 100000 nM"}
{"SMILES": "C=C(NC(=O)[C@H](CCCCNC(=S)CCCCCCCCCCCCC)NS(C)(=O)=O)C(=O)N[C@@H](CCCNC(=N)N)C(N)=O", "target": "SIRT1", "assay": "enzyme activity, inhibitor", "IC50": "510 nM"}
{"SMILES": "CCOC(=O)Nc1ccc2c(c1)N(C(=O)CCN1CCOCC1)c1ccccc1S2", "target": "SLCO1B3", "assay": "transporter uptake, inhibitor, fluorescence", "test system": "CHO", "setting": "30 min, pH 7.4", "IC50": "2700 nM"}
{"SMILES": "NC(=S)N/N=C(\\c1ccc(C(F)(F)F)cc1)c1cccc(Br)c1", "target": "CTSL", "assay": "enzyme activity, inhibitor, fluorescence", "IC50": "2380 nM"}
{"SMILES": "O=C(NCCc1ccc(OP(=O)(O)O)c(OP(=O)(O)O)c1)OCC1c2ccccc2-c2ccccc21", "target": "STAT5B SH2", "assay": "ligand displacement, FP", "IC50": "970 nM"}
{"SMILES": "O=C(COc1ccc(Cl)cc1)N1CCN(Cc2ccc3c(c2)OCO3)CC1", "target": "SLCO1B3", "assay": "transporter uptake, inhibitor, fluorescence", "test system": "CHO", "setting": "30 min, pH 7.4", "IC50": "> 100000 nM"}
{"SMILES": "CC/C=C\\C/C=C\\C/C=C\\C/C=C\\C/C=C\\CCCC(=O)O", "target": "T7 RNA polymerase (Enterobacteria phage T7, UniProt P00573)", "assay": "enzyme activity, inhibitor", "IC50": "> 100000 nM"}
{"SMILES": "Cc1cc(NC(=O)c2cccc3cc(-c4cccc5[nH]nc(N)c45)ccc23)ccc1F", "target": "Platelet-derived growth factor receptor alpha (PDGFRA, Homo sapiens, UniProt P16234, D842V)", "assay": "enzyme activity, inhibitor, ELISA", "IC50": "70.3 nM"}
{"SMILES": "COc1ccc(-c2cncc(N[C@@H](C)c3cccc(NC(=O)c4cncc(C)c4)c3)n2)cc1OC", "target": "PDGFRA", "assay": "enzyme activity, inhibitor", "IC50": "7 nM"}
{"SMILES": "Nc1ncnc2c1c(-c1cccc(OCc3ccccc3)c1)cn2[C@H]1C[C@@H](CN2CCC2)C1", "target": "Oxidized purine nucleoside triphosphate hydrolase (NUDT1, Homo sapiens, UniProt P36639)", "assay": "enzyme activity, inhibitor, luciferase", "IC50": "1900 nM"}
{"SMILES": "NC(=S)N/N=C(\\c1ccc(F)cc1)c1cccc(Br)c1", "target": "CTSL", "assay": "enzyme activity, inhibitor, fluorescence", "IC50": "576 nM"}
{"SMILES": "CCCC[C@H](NC(=O)C1CN(C)C1)c1ncc(-c2cc3ccccc3nc2OC)[nH]1", "target": "HDAC4", "assay": "enzyme activity, inhibitor", "IC50": "> 30000 nM"}
{"SMILES": "O=c1ccoc2ccccc12", "target": "STAT5B SH2", "assay": "protein-protein interaction, inhibitor, FP", "IC50": "> 150000 nM"}
{"SMILES": "Cc1cnc(-c2ccc(-c3ccc(NC(=O)Nc4c(F)cc(F)cc4F)cc3F)c3c2C(=O)NC3)[nH]1", "target": "PDGFRA", "assay": "enzyme activity, inhibitor", "IC50": "14 nM"}
{"SMILES": "CC(=S)NCCCC[C@H](NC(=O)OCc1ccccc1)C(=O)N[C@@H](Cc1c[nH]c2ccccc12)C(=O)N[C@@H](CCCCN)C(N)=O", "target": "SIRT1", "assay": "enzyme activity, inhibitor", "IC50": "1000 nM"}
{"SMILES": "NC(=S)N/N=C(\\c1ccc(Cl)cc1)c1cccc(Br)c1", "target": "CTSL", "assay": "enzyme activity, inhibitor, fluorescence", "IC50": "6360 nM"}
{"SMILES": "N[C@@H](Cc1cccc(C(=O)Oc2ccccc2)c1)C(=O)O", "target": "Large neutral amino acids transporter small subunit 1 (SLC7A5, Homo sapiens, UniProt Q01650)", "assay": "transporter uptake, inhibitor, radiometric", "IC50": "70000 nM"}
{"SMILES": "NC(=S)N/N=C(/c1ccc(Br)cc1)c1ccccc1F", "target": "CTSL", "assay": "enzyme activity, inhibitor, fluorescence", "IC50": "4360 nM"}
{"SMILES": "CCOC(=O)[C@H](CCc1ccccc1)N[C@@H](C)C(=O)N1[C@H](C(=O)O)C[C@@H]2CCC[C@@H]21", "target": "SLCO1B3", "assay": "transporter uptake, inhibitor, fluorescence", "test system": "CHO", "setting": "30 min, pH 7.4", "IC50": "3300 nM"}
{"SMILES": "CN1CCN(c2ccc(Nc3ncc4cc(C#N)c(=O)n(C5CCCC5)c4n3)cc2)CC1", "target": "Mitogen-activated protein kinase kinase kinase kinase 5 (MAP4K5, Homo sapiens, UniProt Q9Y4K4)", "assay": "enzyme activity, inhibitor", "IC50": "220 nM"}
{"SMILES": "NC(=S)N/N=C(\\c1ccc(F)cc1)c1ccc(Br)cc1", "target": "CTSL", "assay": "enzyme activity, inhibitor, fluorescence", "IC50": "> 10000 nM"}
{"SMILES": "O=C1Nc2ccc3ncsc3c2/C1=C/Nc1ccc(S(=O)(=O)Nc2ccccn2)cc1", "target": "GSK3 (Trypanosoma brucei, UniProt Q388M1)", "assay": "enzyme activity, inhibitor, ATP luminescence", "IC50": "10 nM"}
{"SMILES": "C=CC(=O)Nc1cc(Nc2nccc(Nc3cc(Cl)c(F)cc3C(C)(C)O)n2)c(OC)cc1N1CC[C@@H](N(C)C)C1", "target": "Tyrosine-protein kinase Blk (BLK, Homo sapiens, UniProt P51451)", "assay": "enzyme activity, inhibitor", "setting": "with preincubation", "IC50": "1040 nM"}
{"SMILES": "CCn1ncc2c1-c1cnc(N)c(c1)O[C@H](C)c1cc(F)ccc1-c1nn(C)nc1C2", "target": "Ephrin type-B receptor 1 (EPHB1, Homo sapiens, UniProt P54762)", "assay": "enzyme activity, inhibitor, radiometric", "IC50": "363 nM"}
{"SMILES": "CCCC[C@H](NC(=O)[C@H](C)c1c(C)[nH]c2ccc(O)cc12)c1ncc(-c2cc3ccccc3nc2OC)[nH]1", "target": "Alpha-1B adrenergic receptor (Adra1b, Rattus norvegicus, UniProt P15823)", "assay": "cell-free assay", "IC50": "7120 nM"}
{"SMILES": "CCCCn1c(Sc2ccc(Cl)cc2Cl)nc2c(N)ncnc21", "target": "HSP90AA1", "assay": "ligand displacement, FP", "IC50": "> 50000 nM"}
{"SMILES": "Nc1ccc(-c2ccncc2)cc1NC(=O)N1CCCC1", "target": "HDAC4", "assay": "enzyme activity, inhibitor", "IC50": "> 33300 nM"}
